Experiments:
Vero [1] = experiment: Compound tested on vero cells infected with Toxoplasma gondii after 24 h; type: functional, cell-based; conditions: Chlorocebus sabaeus
Method in brief: (§1)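 Infected Vero cultures (tachyzoites, 1:10, 24 h at 37 °C beforehand) were exposed 24 h to compound over 0.01–30 mM, as a dilution series (0.1, 1, 10, 20, 30 mM) in triplicate per assay. Trypan blue exclusion was the read-out, and IC50 (mean ± SD) came from non-linear regression.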

Toxoplasma gondii [2] = experiment: Compound tested on intracellular parasites Toxoplasma gondii in vero cells after 24 h; type: functional, organism-based; method in brief: as §1
Vero [3] = experiment: Compound tested for percent reduction of vero cells infected with Toxoplasma gondii after 24 hr at 37 degree Centigrade (Untreated=81); type: functional, Chlorocebus sabaeus
Toxoplasma gondii [4] = experiment: Mean number of intracellular parasites in vero cells was determined after treatment with compound (Untreated=783); type: functional
Vero [5] = experiment: Compound tested for percent reduction of vero cells infected with Toxoplasma gondii after 24 h at 37 degree Celsius (Untreated=76); type: functional, Chlorocebus sabaeus
Toxoplasma gondii [6] = experiment: Mean number of intracellular parasites in vero cells was determined after treatment with compound (Untreated=768); type: functional
Vero [7] = experiment: Compound tested for percent reduction of vero cells infected with Toxoplasma gondii after 24 hr at 37 degree Centigrade (Untreated=72); type: functional, Chlorocebus sabaeus
Toxoplasma gondii [8] = experiment: Mean number of intracellular parasites in vero cells was determined after treatment with compound (Untreated=786); type: functional
Toxoplasma gondii [9] = experiment: Mean number of intracellular parasites in vero cells was determined after treatment with compound (Untreated=642); type: functional
Vero [10] = experiment: Compound tested for percent of vero cells infected with Toxoplasma gondii after 24 hr at 37 degree Centigrade (Untreated=84)
Vero [11] = experiment: Compound tested for percent reduction of vero cells infected with Toxoplasma gondii after 24 h at 37 degree Celsius (Untreated=65); type: functional, Chlorocebus sabaeus
Toxoplasma gondii [12] = experiment: Mean number of intracellular parasites in vero cells was determined after treatment with compound (Untreated=698); type: functional
Vero [13] = experiment: Compound tested for percent reduction of vero cells infected with Toxoplasma gondii after 24 h at 37 degree Celsius (Untreated=86); type: functional, Chlorocebus sabaeus
Toxoplasma gondii [14] = experiment: Mean number of intracellular parasites in vero cells was determined after treatment with compound (Untreated=663); type: functional
Vero [15] = experiment: Compound tested for percent reduction of vero cells infected with Toxoplasma gondii after 24 hr at 37 degree Centigrade (Untreated=85); type: functional, Chlorocebus sabaeus
Toxoplasma gondii [16] = experiment: Mean number of intracellular parasites in vero cells was determined after treatment with compound (Untreated=732); type: functional
Toxoplasma gondii [17] = experiment: Mean number of intracellular parasites in vero cells was determined after treatment with compound (Untreated=442); type: functional
Vero [18] = experiment: Compound tested for percent reduction of vero cells infected with Toxoplasma gondii after 24 hr at 37 degree Centigrade (Untreated=80); type: functional, Chlorocebus sabaeus
Toxoplasma gondii [19] = experiment: Mean number of intracellular parasites in vero cells was determined after treatment with compound (Untreated=840); type: functional
Toxoplasma gondii [20] = experiment: Mean number of intracellular parasites in vero cells was determined after treatment with compound (Untreated=888); type: functional
Vero [21] = experiment: Compound tested for percent reduction of vero cells infected with Toxoplasma gondii after 24 h at 37 degree Centigrade (Untreated=89); type: functional, Chlorocebus sabaeus
Toxoplasma gondii [22] = experiment: Mean number of intracellular parasites in vero cells was determined after treatment with compound (Untreated=683); type: functional
Vero [23] = experiment: Compound tested for percent reduction of vero cells infected with Toxoplasma gondii after 24 h at 37 degree Celsius (Untreated=87); type: functional, Chlorocebus sabaeus
Toxoplasma gondii [24] = experiment: Mean number of intracellular parasites in vero cells was determined after treatment with compound (Untreated=726); type: functional
[25] = Mean number of intracellular parasites in vero cells was determined after treatment with compound (Untreated=852); type: functional, Toxoplasma gondii
Toxoplasma gondii [26] = experiment: Mean number of intracellular parasites in vero cells was determined after treatment with compound (Untreated=627); type: functional
Vero [27] = experiment: Compound tested for percent reduction of vero cells infected with Toxoplasma gondii after 24 h at 37 degree Centigrade (Untreated=83); type: functional, Chlorocebus sabaeus
Toxoplasma gondii [28] = experiment: Mean number of intracellular parasites in vero cells was determined after treatment with compound (Untreated=687); type: functional
Toxoplasma gondii [29] = experiment: Mean number of intracellular parasites in vero cells was determined after treatment with compound (Untreated=628); type: functional
Toxoplasma gondii [30] = experiment: Mean number of intracellular parasites in vero cells was determined after treatment with compound (Untreated=913); type: functional

Question: Which IC50 (Vero [1]) does the source give for `C/N=C(/S)N/N=C/c1ccccc1[N+](=O)[O-]` here?
Answer: 2000 µM

Question: What about the IC50 (Toxoplasma gondii [2]) of the same molecule?
Answer: 500 µM

Question: What about the Reduction (Vero [3]) of the same molecule?
Answer: 9%

Question: What about the “Mean number of parasites” value (Toxoplasma gondii [4]) of the same molecule?
Answer: 2

Question: Which IC50 (Vero [1]) does the source give for `N/C(S)=N/N=C/c1cccc([N+](=O)[O-])c1` here?
Answer: 2000 µM

Question: What about the IC50 (Toxoplasma gondii [2]) of the same molecule?
Answer: 100 µM

Question: And the Reduction (Vero [5])?
Answer: 4%

Question: What about the “Mean number of parasites” value (Toxoplasma gondii [6]) of the same molecule?
Answer: 3

Question: With `O=C(O)CC1S/C(=N\N=C\c2cccc([N+](=O)[O-])c2)N(c2ccccc2)C1=O` (centres undefined) as the molecule, how does the Reduction (Vero [7]) read?
Answer: 13%

Question: What about the “Mean number of parasites” value (Toxoplasma gondii [8]) of the same molecule?
Answer: 2

Question: Which results are given for `O=[N+]([O-])c1ccccc1/C=N/N=C(\S)Nc1ccccc1`?
Answer: IC50 (Vero [1]): 1000 µM; IC50 (Toxoplasma gondii [2]): 500 µM; Mean number of parasites (Toxoplasma gondii [9]): 3; Infected cells (Vero [10]): 7%

Question: With `N/C(S)=N/N=C/c1ccc([N+](=O)[O-])cc1` as the molecule, how does the IC50 (Vero [1]) read?
Answer: 1500 µM

Question: And the IC50 (Toxoplasma gondii [2])?
Answer: 500 µM

Question: What about the Reduction (Vero [11]) of the same molecule?
Answer: 5%

Question: And the “Mean number of parasites” value (Toxoplasma gondii [12])?
Answer: 4

Question: With `CCN1C(=O)C(CC(=O)O)S/C1=N\N=C\c1ccccc1[N+](=O)[O-]` (centres undefined) as the molecule, how does the Reduction (Vero [13]) read?
Answer: 14%

Question: What about the “Mean number of parasites” value (Toxoplasma gondii [14]) of the same molecule?
Answer: 3

Question: Which results are given for `CCN1C(=O)C(CC(=O)O)S/C1=N\N=C\c1cccc([N+](=O)[O-])c1` (centres undefined)?
Answer: Reduction (Vero [15]): 19%; Mean number of parasites (Toxoplasma gondii [16]): 3

Question: What does the source list for `O=[N+]([O-])c1cccc(/C=N/N=C(\S)Nc2ccccc2)c1`?
Answer: IC50 (Vero [1]): 1000 µM; IC50 (Toxoplasma gondii [2]): 80 µM; Reduction (Vero [11]): 7%; Mean number of parasites (Toxoplasma gondii [17]): 11

Question: For `O=C(O)CC1SC(N/N=C/c2cccc([N+](=O)[O-])c2)=NC1=O` (centres undefined), which IC50 (Vero [1]) is on record?
Answer: 2000 µM

Question: And the IC50 (Toxoplasma gondii [2])?
Answer: 500 µM

Question: And the Reduction (Vero [18])?
Answer: 15%

Question: And the “Mean number of parasites” value (Toxoplasma gondii [19])?
Answer: 4

Question: With `CN1C(=O)C(CC(=O)O)S/C1=N\N=C\c1ccccc1[N+](=O)[O-]` (centres undefined) as the molecule, how does the IC50 (Vero [1]) read?
Answer: 2000 µM

Question: What about the IC50 (Toxoplasma gondii [2]) of the same molecule?
Answer: 500 µM

Question: What about the “Mean number of parasites” value (Toxoplasma gondii [20]) of the same molecule?
Answer: 3

Question: What about the Infected cells (Vero [10]) of the same molecule?
Answer: 15%

Question: For `C/N=C(/S)N/N=C/c1ccc([N+](=O)[O-])cc1`, which IC50 (Vero [1]) is on record?
Answer: 10000 µM

Question: And the IC50 (Toxoplasma gondii [2])?
Answer: 3000 µM

Question: And the Reduction (Vero [21])?
Answer: 12%

Question: And the “Mean number of parasites” value (Toxoplasma gondii [22])?
Answer: 72

Question: For `C/N=C(/S)N/N=C/c1cccc([N+](=O)[O-])c1`, which IC50 (Vero [1]) is on record?
Answer: 1500 µM

Question: And the IC50 (Toxoplasma gondii [2])?
Answer: 500 µM

Question: And the “Mean number of parasites” value (Toxoplasma gondii [9])?
Answer: 1

Question: And the Infected cells (Vero [10])?
Answer: 9%

Question: Which IC50 (Vero [1]) does the source give for `CC/N=C(/S)N/N=C/c1ccccc1[N+](=O)[O-]` here?
Answer: 2000 µM

Question: And the IC50 (Toxoplasma gondii [2])?
Answer: 500 µM

Question: What about the Reduction (Vero [3]) of the same molecule?
Answer: 8%

Question: What about the “Mean number of parasites” value (Toxoplasma gondii [4]) of the same molecule?
Answer: 1

Question: Which results are given for `CN1C(=O)C(CC(=O)O)S/C1=N\N=C\c1ccc([N+](=O)[O-])cc1` (centres undefined)?
Answer: Reduction (Vero [23]): 13%; Mean number of parasites (Toxoplasma gondii [24]): 2

Question: With `CC/N=C(/S)N/N=C/c1ccc([N+](=O)[O-])cc1` as the molecule, how does the IC50 (Vero [1]) read?
Answer: 2500 µM

Question: And the IC50 (Toxoplasma gondii [2])?
Answer: 500 µM

Question: And the Reduction (Vero [13])?
Answer: 17%

Question: What about the “Mean number of parasites” value [25] of the same molecule?
Answer: 9

Question: For `CCN1C(=O)C(CC(=O)O)S/C1=N\N=C\c1ccc([N+](=O)[O-])cc1` (centres undefined), which IC50 (Vero [1]) is on record?
Answer: 2000 µM

Question: What about the IC50 (Toxoplasma gondii [2]) of the same molecule?
Answer: 500 µM

Question: What about the Reduction (Vero [18]) of the same molecule?
Answer: 7%

Question: What about the “Mean number of parasites” value (Toxoplasma gondii [26]) of the same molecule?
Answer: 2

Question: What does the source list for `O=C(O)CC1SC(N/N=C/c2ccc([N+](=O)[O-])cc2)=NC1=O` (centres undefined)?
Answer: IC50 (Vero [1]): 2500 µM; IC50 (Toxoplasma gondii [2]): 500 µM; Reduction (Vero [15]): 16%; Mean number of parasites (Toxoplasma gondii [16]): 4

Question: Which Reduction (Vero [27]) does the source give for `O=C(O)CC1S/C(=N\N=C\c2ccccc2[N+](=O)[O-])N(c2ccccc2)C1=O` (centres undefined) here?
Answer: 8%

Question: And the “Mean number of parasites” value (Toxoplasma gondii [28])?
Answer: 2

Question: Which results are given for `CN1C(=O)C(CC(=O)O)S/C1=N\N=C\c1cccc([N+](=O)[O-])c1` (centres undefined)?
Answer: Reduction (Vero [15]): 11%; Mean number of parasites (Toxoplasma gondii [29]): 2

Question: For `CC/N=C(/S)N/N=C/c1cccc([N+](=O)[O-])c1`, which IC50 (Vero [1]) is on record?
Answer: 1000 µM

Question: And the IC50 (Toxoplasma gondii [2])?
Answer: 80 µM

Question: And the Reduction (Vero [5])?
Answer: 7%

Question: What about the “Mean number of parasites” value (Toxoplasma gondii [6]) of the same molecule?
Answer: 5

Question: For `NC(=O)NO` [HYDROXYUREA], which IC50 (Vero [1]) is on record?
Answer: 100 µM

Question: And the IC50 (Toxoplasma gondii [2])?
Answer: 100 µM

Question: What about the Reduction (Vero [18]) of the same molecule?
Answer: 26%

Question: What about the “Mean number of parasites” value (Toxoplasma gondii [30]) of the same molecule?
Answer: 186

Question: What does the source list for `Nc1ccc(S(=O)(=O)Nc2ncccn2)cc1` [SULFADIAZINE]?
Answer: IC50 (Vero [1]): 90 µM; IC50 (Toxoplasma gondii [2]): 100 µM
